# An excerpt weighted towards active compounds, which were near 3.9% of everything screened.
# CHOP UPR activ: apoptotic UPR (CHOP) activation. CHO-CHOP luciferase reporter, luminescence; percent of tunicamycin response over DMSO baseline. activation, % at 10 µM. hit rate 0.34% among 330,000;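 active = at 10 µM dose, activation of 40% or more, normalized to positive control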;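 also: 100% = tunicamycin at 10 µg/mL and 0% = DMSO alone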
#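 Assay system: CHO-CHOP cells, stable luciferase reporter of PERK-eIF2a-CHOP signalling / Buffer or medium: F12 plus 10% serum / Compound dosing: one dose, 10 µM in 0.5% DMSO / Times: 6 h compound treatment, 37 °C / Technique: luciferase luminescence / Read-out: % reporter activation, DMSO baseline versus tunicamycin full activation / Benchmarks: tunicamycin and DMSO controls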
# CHOP inhibitor: CHOP inhibition in unfolded protein response | CHO-K1 CHOP-promoter luciferase, tunicamycin-induced, 15-18 h | inhibition, % at 10 µM | hit rate 3.8% among 220,000;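 active = compounds that reduced the stress-induced luciferase reporter signal by more than about 70% of percent inhibition, limit read from the data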;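 also: 0% = tunicamycin plus vehicle and 100% = wells without tunicamycin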
# Gli-Sufu antag: blocks Gli-Sufu signaling in a luciferase reporter; hit rate 0.74% among 340,000; AID 588413; inhibition, % at 5 µM; Sufu-KO-LIGHT fibroblasts, Gli luciferase reporter luminescence;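 active = inhibition above about 55%, limit read from the data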;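 also: 0% = DMSO-treated cells and 100% = wells with medium but no cells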
# 697 NFkB inh: inhibitors of the PMA/ionomycin-induced NF-kB reporter in 697 B cells. inhibition, % at 4 µM. 697 B-cell NF-kB luciferase reporter, 16 h. hit rate 0.33% among 330,000. AID 435022; in the data active = inhibition above about 35%
# Jurkat NFkB inh: lowers PMA/ionomycin-induced NF-kB signal in Jurkat cells | hit rate 0.53% among 330,000 | PMA/ionomycin-induced NF-kB luciferase reporter, luminescence | inhibition, % at 4 µM; in the data active = inhibition above about 50%
# XBP1 UPR activ: activators of adaptive arm of unfolded protein response (XBP1) | AID 463104 | activation, % at 20 µM | hit rate 0.33% among 330,000 | CHO-XBP1 luciferase reporter, IRE1-XBP1 UPR activation, luminescence; percent of tunicamycin response, DMSO as zero;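 active = versus positive control, 20 µM dose yields 30% or more activation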;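 also: 100% = tunicamycin at 10 µg/mL and 0% = DMSO only wells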
#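 Signal: luciferase luminescence; Assay system: CHO-XBP1 luciferase reporter cells; Amount: one thousand reporter cells per well; Dosing: 20 µM single concentration, DMSO 1%; Benchmarks: high control tunicamycin 10 µg/mL final, low control DMSO vehicle only; Schedule: 6 h compound exposure at 37 °C, 5% CO2; Evaluation: percent activation relative to tunicamycin reference.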
# * = called active by the depositor; x = not tested or not shown; ! = not active in a repeat.
SMILES,CHOP UPR activ,CHOP inhibitor,Gli-Sufu antag,697 NFkB inh,Jurkat NFkB inh,XBP1 UPR activ
Cc1cc(OCCn2cncn2)ccc1[N+](=O)[O-],-2,x,-13,-24,-4,-2
CCOc1ccc(N(CC(=O)Nc2ccccc2C(=O)N2CCCC2)S(C)(=O)=O)cc1,1,x,-3,-13,15,0
Cn1nc(-c2ccc(N3CCCCC3)c(NC(=O)c3ccco3)c2)c2ccccc2c1=O,4,88*,13,28,12,17
COc1ccc(C(CNC(=O)c2ccc(OCc3c(C)noc3C)cc2)N2CCCC2)cc1 (configuration not stated),-1,x,13,-14,-15,-2
Cc1oc(C)c2c(=O)ccc3c(c12)OC(N)=C(C#N)C3c1ccccc1Cl (configuration not stated),0,81*,6,14,8,-2
CC(=O)c1ccccc1NC(=O)c1ccc(OCc2c(C)noc2C)cc1,0,x,-1,7,12,0
Oc1ccc(N2CCN(c3ncnc4sc(-c5ccccc5)cc34)CC2)cc1,x,36,22,x,x,x
Cc1ccc2nc(SCc3ccc([N+](=O)[O-])cc3)nc(C)c2c1,-2,75*,2,-18,-11,0
COc1cc(C(=O)OCC(=O)c2ccccc2)cc2c1OCCO2,3,x,-17,-21,-11,0
CSc1ccccc1NC(=O)CN(C)Cc1ccc(Br)cc1,2,80*,2,-26,6,1
CC(/C=C1\N=C(SCc2ccccc2Cl)SC1=O)=C\c1ccccc1,1,76*,1,16,14,2
CCOc1ccccc1Nc1nc(-c2sc(NC(=O)c3ccc([N+](=O)[O-])cc3)nc2C)cs1,-1,82*,x,-40,7,3
Cc1onc(-c2ccccc2Cl)c1C(=O)Nc1cccc(S(=O)(=O)NC2=NCCC2)c1,1,x,0,-18,5,-2
COC(=O)[C@@]12CCCCN1[C@H](c1ccc(-c3ccc(OC)cc3)cc1)[C@H]1C(=O)N(C)C(=O)[C@H]12,1,x,21,-6,16,1
CCCNC(=S)Nc1cccc(C(F)(F)F)c1,-1,19,-5,12,12,-1
C=CCn1c(Oc2cccc(C)c2)nc2c1c(=O)n(C)c(=O)n2C,0,19,-5,-12,-6,4
CS(=O)(=O)Nc1ccc(C(=O)Nc2ccccc2Cl)cc1,2,8,-5,17,-6,-4
CCOC(=O)C1CCCCN1Cc1ccc(-c2ccccc2)cc1 (configuration not stated),-2,x,2,-13,-23,-3
NC(=O)OCC(COC(N)=O)c1ccccc1,1,97*!,31,0,-2,-7
CCCCCCc1cc2cc(S(=O)(=O)c3ccc(F)c(Cl)c3)c(=O)oc2cc1O,0,91*,22,-19,27,2
Cc1ccc(-n2nnnc2SCC(=O)Nc2ccc3c(c2)OCCO3)cc1C,-1,35,-15,3,-1,0
CC(=O)c1sc(NC(=O)c2cc3c(C)nn(-c4ccccc4)c3s2)nc1C,-1,81*,4,7,2,-2
O=[N+]([O-])c1cc(C(F)(F)F)ccc1NCCCCNS(=O)(=O)c1ccc(Cl)cc1,-1,47,18,11,-12,-1
C[C@H]1CN=C(N(C)C)N1CCCC1CCCCC1,1,x,19,-5,3,2
COc1ccccc1C(=O)COC(=O)Cn1nc(C)c([N+](=O)[O-])c1C,1,x,-7,14,7,-1
SMILES,CHOP UPR activ,CHOP inhibitor,Gli-Sufu antag,697 NFkB inh,Jurkat NFkB inh,XBP1 UPR activ
CCn1c(C)nc2cc(C(=O)OC(C(F)(F)C(F)F)C(F)(F)C(F)F)ccc21,12,74*,-14,-21,-11,4
Cc1ccc(CNC(=O)CO/N=C/c2ccc(C(C)(C)C)cc2)cc1,-1,95*,1,-10,6,-3
Cc1ccc(S(=O)(=O)NCCC(=O)NNC(=O)COc2ccccc2Cl)cc1C,0,x,0,-8,-6,-1
O=C(Nc1cccc(C(F)(F)F)c1)c1cccc(NS(=O)(=O)c2ccc(O)c(C(=O)O)c2)c1,0,x,-3,-13,-14,1
Cc1cccc2c1[nH]c1nc(N/N=C\c3ccco3)nnc12,5,85*,x,14,12,1
O=C(N/N=C/c1ccc(OC(=O)c2ccccc2)cc1)c1ccc(CN2CCOCC2)cc1,0,71*,19,10,-5,0
Cc1ccc(C)c(N2CCN(C(=O)c3csc4ccccc34)CC2)c1,0,80*,8,13,11,1
COc1ccc(OCC(=O)Nc2ccc(N3CCN(Cc4ccccc4F)CC3)cc2)cc1,-1,x,24,-10,13,1
OC(COc1ccc2cc(Br)ccc2c1)CN1CCN(c2ccccn2)CC1 (configuration not stated),-1,79*,8,14,4,-1
CCOCc1nnc(NC(=O)CS(=O)(=O)c2ccc(C)cc2)s1,1,x,-9,19,10,-4
COC(=O)c1c(NC(=O)COC(=O)CNC(=O)C2CCCCC2)sc(C)c1C,0,78*,-5,10,-23,2
CN1CCN(C(=O)/C(=C/c2cn(S(=O)(=O)N(C)C)c3ccccc23)NC(=O)c2ccccc2)CC1,0,x,8,-4,15,-3
Cc1ccc(S(=O)(=O)N2CCCN(C)c3nc4ccccc4nc32)cc1,0,x,-4,2,-11,-1
N#CC[n+]1cc(-c2ccc(Cl)cc2)n2c1CCC2,-1,21,7,12,1,-3
COC(=O)c1cc2occc2n1Cc1ccc(Cl)cc1,3,87*,4,14,4,1
Cc1ccc(NC(=O)C(C)OC(=O)/C=C/c2ccccc2)cc1S(=O)(=O)N1CCOCC1 (configuration not stated),1,x,-1,20,15,-2
COc1ccc(N2CCN(C(=O)c3ccc(C(C)(C)C)cc3)CC2)cc1,0,85*,-1,10,4,0
CCCc1cc(=O)[nH]c(Nc2ccc(OC)c(Cl)c2)n1,-2,78*,3,-6,5,-1
COC(=O)c1ccc(CS(=O)(=O)c2ccc(C)cc2)o1,3,x,43,12,-2,-1
